Assay results taken from ChEMBL document CHEMBL1240415, “Design, synthesis and antimicrobial activities of some new quinoline derivatives carrying 1,2,3-triazole moiety” (2010).

How the values were obtained:
Assay type in all cases: functional
[1] = test system: Aspergillus flavus; experiment: Antifungal activity against Aspergillus flavus NCIM 524 after 3 to 4 days by serial plate dilution method; settings: for MIC: Aspergillus flavus, NCIM 524
In short: (§1)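 Sabouraud agar made from peptone, glucose and agar in water, pH 5.7. Fungal spores suspended in normal saline and used to lawn the plates, which were dried 1 h at 37 °C. Wells punched and compounds added in DMSO, with a DMSO solvent control. Triplicate plates held at 37 °C for 3–4 days. Read-out is inhibition zone diameter.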

[2] = test system: Klebsiella pneumoniae; experiment: Antibacterial activity against recultured Klebsiella pneumoniae after 3 to 4 days by serial plate dilution method; settings: for MIC: Klebsiella pneumoniae
In short: (§2)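 Serial dilutions in Mueller-Hinton broth in tubes, pH adjusted to 5.0 with phosphate buffer. Inoculated with a standardized bacterial suspension and incubated 16–18 h at 37 °C. MIC is the lowest concentration with no visible growth, tested over 6.25–100 µg/mL. Zones come from an agar well diffusion assay: compounds in DMSO are added to wells in seeded agar, DMSO control, triplicate plates, 37 °C for 3–4 days, inhibition zone diameter in mm.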

[3] = test system: Staphylococcus aureus; experiment: Antibacterial activity against Staphylococcus aureus ATTC 25923 after 3 to 4 days by serial plate dilution method; settings: for MIC: Staphylococcus aureus, ATTC 25923; in short: as §2
[4] = test system: Escherichia coli; experiment: Antibacterial activity against Escherichia coli ATTC 25922 after 3 to 4 days by serial plate dilution method; settings: for MIC: Escherichia coli, ATTC 25922; in short: as §2
[5] = test system: Candida albicans; experiment: Antifungal activity against Candida albicans after 3 to 4 days by serial plate dilution method; settings: for MIC: Candida albicans; in short: as §1
[6] = test system: Talaromyces marneffei; experiment: Antifungal activity against recultured Penicillium marneffei after 3 to 4 days by serial plate dilution method; settings: for MIC: Talaromyces marneffei; in short: as §1
[7] = test system: Pseudomonas aeruginosa; experiment: Antibacterial activity against Pseudomonas aeruginosa ATCC 27853 after 3 to 4 days by serial plate dilution method; settings: for MIC: Pseudomonas aeruginosa, ATCC 27853; in short: as §2
[8] = test system: Streptococcus pyogenes; experiment: Antibacterial activity against Streptococcus pyogenes after 3 to 4 days by serial plate dilution method; settings: for MIC: Streptococcus pyogenes; in short: as §2
[9] = test system: Trichophyton mentagrophytes; experiment: Antifungal activity against recultured Trichophyton mentagrophytes after 3 to 4 days by serial plate dilution method; settings: for MIC: Trichophyton mentagrophytes; in short: as §1
[10] = test system: Aspergillus fumigatus; experiment: Antifungal activity against Aspergillus fumigatus NCIM 902 after 3 to 4 days by serial plate dilution method; settings: for MIC: Aspergillus fumigatus, NCIM 902; in short: as §1

COc1ccc(N2CCN(Cc3cn(-c4cc(C)nc5ccc(OC)cc45)nn3)CC2)c(C)c1
12.5 µg/mL: MIC [3] | MIC [4] | MIC [7]
10 mm: diameter of the inhibition zone (DIZ) [5] | diameter of the inhibition zone (DIZ) [7]
6.25 µg/mL: MIC [1] | MIC [2] | MIC [5] | MIC [6] | MIC [8] | MIC [9] | MIC [10]
14 mm: diameter of the inhibition zone (DIZ) [1] | diameter of the inhibition zone (DIZ) [3] | diameter of the inhibition zone (DIZ) [4] | diameter of the inhibition zone (DIZ) [6] | diameter of the inhibition zone (DIZ) [9]
16 mm: diameter of the inhibition zone (DIZ) [2] | diameter of the inhibition zone (DIZ) [8] | diameter of the inhibition zone (DIZ) [10]

CCC(C)NCc1cn(-c2cc(C)nc3ccc(OC)cc23)nn1 (stereo not given)
10 mm: diameter of the inhibition zone (DIZ) [3] | diameter of the inhibition zone (DIZ) [6] | diameter of the inhibition zone (DIZ) [7]
12 mm: diameter of the inhibition zone (DIZ) [8]
11 mm: diameter of the inhibition zone (DIZ) [1] | diameter of the inhibition zone (DIZ) [2] | diameter of the inhibition zone (DIZ) [5]
25 µg/mL: MIC [9] | MIC [10]
14 mm: diameter of the inhibition zone (DIZ) [4]
12.5 µg/mL: MIC [1] | MIC [2] | MIC [3] | MIC [5] | MIC [6] | MIC [7] | MIC [8]
6.25 µg/mL: MIC [4]
<10 mm: diameter of the inhibition zone (DIZ) [9] | diameter of the inhibition zone (DIZ) [10]

COc1ccc2nc(C)cc(-n3cc(CN4CCN(c5ccc(F)cc5)CC4)nn3)c2c1
12.5 µg/mL: MIC [1] | MIC [3] | MIC [8]
6.25 µg/mL: MIC [2] | MIC [4] | MIC [5] | MIC [6] | MIC [7] | MIC [9] | MIC [10]
11 mm: diameter of the inhibition zone (DIZ) [3]
10 mm: diameter of the inhibition zone (DIZ) [1] | diameter of the inhibition zone (DIZ) [7] | diameter of the inhibition zone (DIZ) [9]
12 mm: diameter of the inhibition zone (DIZ) [2] | diameter of the inhibition zone (DIZ) [4] | diameter of the inhibition zone (DIZ) [5] | diameter of the inhibition zone (DIZ) [6]
14 mm: diameter of the inhibition zone (DIZ) [10]
<10 mm: diameter of the inhibition zone (DIZ) [8]

COc1ccc2nc(C)cc(-n3cc(CN4CCN(C5CCCCC5)CC4)nn3)c2c1
<10 mm: diameter of the inhibition zone (DIZ) [1] | diameter of the inhibition zone (DIZ) [5] | diameter of the inhibition zone (DIZ) [6] | diameter of the inhibition zone (DIZ) [9] | diameter of the inhibition zone (DIZ) [10]
10 mm: diameter of the inhibition zone (DIZ) [2] | diameter of the inhibition zone (DIZ) [3] | diameter of the inhibition zone (DIZ) [4] | diameter of the inhibition zone (DIZ) [7] | diameter of the inhibition zone (DIZ) [8]
12.5 µg/mL: MIC [2] | MIC [3] | MIC [4] | MIC [7] | MIC [8]
50 µg/mL: MIC [1] | MIC [5] | MIC [6] | MIC [9] | MIC [10]

CCN1CCN(Cc2cn(-c3cc(C)nc4ccc(OC)cc34)nn2)CC1
14 mm: diameter of the inhibition zone (DIZ) [10]
18 mm: diameter of the inhibition zone (DIZ) [3] | diameter of the inhibition zone (DIZ) [4] | diameter of the inhibition zone (DIZ) [6]
16 mm: diameter of the inhibition zone (DIZ) [1] | diameter of the inhibition zone (DIZ) [2]
6.25 µg/mL: MIC [1] | MIC [2] | MIC [3] | MIC [4] | MIC [5] | MIC [6] | MIC [7] | MIC [8] | MIC [9] | MIC [10]
12 mm: diameter of the inhibition zone (DIZ) [5] | diameter of the inhibition zone (DIZ) [7] | diameter of the inhibition zone (DIZ) [8] | diameter of the inhibition zone (DIZ) [9]

COc1ccc2nc(C)cc(-n3cc(CN(C)CCN(C)C)nn3)c2c1
12 mm: diameter of the inhibition zone (DIZ) [5]
14 mm: diameter of the inhibition zone (DIZ) [2] | diameter of the inhibition zone (DIZ) [3] | diameter of the inhibition zone (DIZ) [4] | diameter of the inhibition zone (DIZ) [7] | diameter of the inhibition zone (DIZ) [9] | diameter of the inhibition zone (DIZ) [10]
6.25 µg/mL: MIC [1] | MIC [2] | MIC [3] | MIC [4] | MIC [5] | MIC [6] | MIC [7] | MIC [8] | MIC [9] | MIC [10]
16 mm: diameter of the inhibition zone (DIZ) [1] | diameter of the inhibition zone (DIZ) [6] | diameter of the inhibition zone (DIZ) [8]

COc1ccc2nc(C)cc(-n3cc(CN4CCCC4)nn3)c2c1
12.5 µg/mL: MIC [1] | MIC [2] | MIC [3] | MIC [4] | MIC [5] | MIC [6] | MIC [7] | MIC [8] | MIC [9] | MIC [10]
12 mm: diameter of the inhibition zone (DIZ) [7] | diameter of the inhibition zone (DIZ) [9]
11 mm: diameter of the inhibition zone (DIZ) [1] | diameter of the inhibition zone (DIZ) [2] | diameter of the inhibition zone (DIZ) [8]
10 mm: diameter of the inhibition zone (DIZ) [3] | diameter of the inhibition zone (DIZ) [4] | diameter of the inhibition zone (DIZ) [5] | diameter of the inhibition zone (DIZ) [6] | diameter of the inhibition zone (DIZ) [10]

COc1ccc2nc(C)cc(-n3cc(CNCCCN(C)C)nn3)c2c1
16 mm: diameter of the inhibition zone (DIZ) [10]
10 mm: diameter of the inhibition zone (DIZ) [4]
12 mm: diameter of the inhibition zone (DIZ) [2] | diameter of the inhibition zone (DIZ) [7] | diameter of the inhibition zone (DIZ) [9]
14 mm: diameter of the inhibition zone (DIZ) [1] | diameter of the inhibition zone (DIZ) [3] | diameter of the inhibition zone (DIZ) [5] | diameter of the inhibition zone (DIZ) [6] | diameter of the inhibition zone (DIZ) [8]
6.25 µg/mL: MIC [1] | MIC [2] | MIC [3] | MIC [4] | MIC [5] | MIC [6] | MIC [7] | MIC [8] | MIC [9] | MIC [10]

COc1ccc2nc(C)cc(-n3cc(CN4CCN(c5ccccc5)CC4)nn3)c2c1
12 mm: diameter of the inhibition zone (DIZ) [2] | diameter of the inhibition zone (DIZ) [4] | diameter of the inhibition zone (DIZ) [5] | diameter of the inhibition zone (DIZ) [7]
12.5 µg/mL: MIC [2] | MIC [4] | MIC [7] | MIC [8]
10 mm: diameter of the inhibition zone (DIZ) [3] | diameter of the inhibition zone (DIZ) [8]
6.25 µg/mL: MIC [1] | MIC [3] | MIC [5] | MIC [6] | MIC [9] | MIC [10]
16 mm: diameter of the inhibition zone (DIZ) [6] | diameter of the inhibition zone (DIZ) [9] | diameter of the inhibition zone (DIZ) [10]
14 mm: diameter of the inhibition zone (DIZ) [1]
